The values that follow come from publication PMC11964553 (Materials Today Bio, 2025).

The nature of series [1]: Plasma pharmacokinetics in orthotopic 4T1 tumor-bearing mice. The series is classed as in vivo, BALB/c mice.
Series [2] is described as follows: Tissue quantification of Om and As in tumor. It is filed as in vivo, BALB/c mice. A digest of the protocol:
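Orthotopic 4T1-luc tumor-bearing female BALB/c mice were dosed i.v. with free drug combination or co-loaded liposome. Tumor and organs were collected at 1, 2, 4, 6, 8, 10, 12 and 24 h, weighed, and homogenized in cold methanol at 4 °C, then spun at 12,000 rpm for 10 min at 4 °C. The pellet was re-extracted with cold chloroform and the supernatants pooled. Parameters came from a non-compartmental model; n = 6.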

The conditions of series [3]: cited from earlier work.

In the case of `CC(C)(O)[C@@H]1CC[C@](C)([C@H]2[C@@H](O)C[C@@]3(C)[C@@H]4C[C@H](O[C@@H]5O[C@H](CO)[C@@H](O)[C@H](O)[C@H]5O)[C@H]5C(C)(C)[C@@H](O[C@@H]6OC[C@@H](O)[C@H](O)[C@H]6O)CC[C@@]56C[C@@]46CC[C@]23C)O1` [Free As, Astragaloside IV], the “Cmax of As in plasma” value in series [1] (i.v. 2.0 mg/kg Om and 1.5 mg/kg As, 4T1 tumor-bearing mice, n = 6) came out at 52.22 ± 9.04 ng/mL. Further, in series [1] (i.v., n = 6), the “MRT of As in plasma” value is 1.73 ± 0.50 h, the “Tmax of As in plasma” value came out at 0.17 ± 0.01 h and the “t1/2 of As in plasma” value is listed as 1.73 ± 1.03 h. In addition, in series [1] (time 0–24 h, i.v., n = 6), the “AUC of As in plasma” value is 38.77 ± 12.39 ng·h/mL. For the same compound, in series [2] (i.v., n = 6), the “Cmax of As in tumor” value came to 0.64 ± 0.26 ng/mL and the “MRT of As in tumor” value is recorded as 5.36 ± 2.05 h. Further, the “AUC of As in tumor” value in series [2] (time 0–24 h, i.v., n = 6) came out at 6.04 ± 2.43 ng·h/mL. The Solubility entry in series [3] is listed as “poor solubility”.
`O=C1CCC[C@@H]2[C@H]3CCC[N+]4([O-])CCC[C@@H](CN12)[C@@H]34` (stereo partly drawn) [Free Om, oxymatrine]: in series [1] (BALB/c, mouse, iv, 2 mg/kg), the AUC was determined as 1.01 ± 0.25 ng·h/mL, the highest level (Cmax) was 1.75 ± 0.31 ng/mL, the MRT was determined as 2.12 ± 1.19 h and the Tmax came to 0.17 ± 0.01 h. In addition, in series [1] (BALB/c, mouse, iv, 2 mg/kg), the half-life was 5.66 ± 2.12 h. Moreover, in series [2] (BALB/c, mouse, iv, 2 mg/kg), the AUC was 6.09 ± 3.96 ng·h/mL, the Cmax worked out at 0.92 ± 0.43 ng/mL and the mean residence time MRT worked out at 6.95 ± 2.83 h. Moreover, in series [3], the “log partition coefficient (log P)” value was “low”.
